Assay results as given in publication PMC6203112 (International Journal of Chronic Obstructive Pulmonary …, 2018).

Legend:
[1] = Study 2 Part 1: single ascending dose PK via MDDPI; type: in vivo; conditions: human, plasma, inhaled
Outline: (§1)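 Blood was collected in lithium heparin, chilled on ice, and centrifuged at 2,000 ×g for 15 min at ~4°C. Plasma was stabilised with 1 M citric acid (100 µL per 1 mL plasma) and stored at ≤−65°C. After solid-phase extraction, samples were assayed by validated LC-MS/MS with heated electrospray and a deuterated internal standard (LLOQ 10 pg/mL). PK parameters were derived non-compartmentally.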

[2] = in humans; cited from earlier work
[3] = Safety assessments in both studies; type: in vivo, human
Outline: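 Healthy non- or ex-smoking volunteers aged 18–55 (Study 1 men only; Study 2 men and women), randomized, double-blind, placebo-controlled, single centre. AEs were recorded with the investigator-judged relation to study drug. Haematology and blood chemistry were taken at baseline and end of dosing. Blood pressure, ECG and 24 h Holter were taken at regular intervals, and FEV1 was checked for post-dose bronchospasm.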

[4] = Study 1 Part 1: single ascending dose PK via SDDPI; type: in vivo; conditions: human, plasma, inhaled
Outline: as §1

[5] = system: human bronchial epithelial cells; conditions: alone and in combination with low-dose corticosteroids; cited from earlier work
[6] = Study 1 Part 2: adverse events after multiple OD doses via SDDPI; type: in vivo, human
Outline: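 In Study 1 Part 2, healthy men were randomized to five parallel, dose-escalating cohorts. Each received test compound (100–1,600 µg) or matching placebo once daily for 7 days via a capsule-based single-dose dry-powder inhaler. AEs and investigator-assessed relation to study medication were recorded. Results are number (%) of subjects in the safety population (randomized, at least one dose).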

[7] = Study 1 Part 2: repeat ascending dose; type: in vivo, human; conditions: SDDPI; for CL/F / Racc / AUC(0-t): geometric mean (% CV); for AUC(0-t) / Tmax: human, plasma, inhaled; for AUC(0-t): AUC0–24 h; for Tmax: median (range)
Outline: as §1

[8] = following both single and multiple doses

## CS(=O)(=O)Nc1ccc(C(=O)O[C@@H](Cc2c(Cl)c[n+]([O-])cc2Cl)c2ccc(OC(F)F)c(OCC3CC3)c2)cc1OCC1CC1 [CHF6001]
[1]
  Tmax: 3 h
[1]; 2400 µg
  AUC(0-t): 35.2 ng·h/mL
  Cmax: 1.23 ng/mL
  Tmax: 3 h
  half-life: 49.1 h
[1]; 4000 µg
  AUC(0-t): 75.8 ng·h/mL
  Cmax: 2.55 ng/mL
  Tmax: 3 h
  half-life: 44 h
[1]; 4800 µg
  AUC(0-t): 77.4 ng·h/mL
  Cmax: 2.72 ng/mL
  Tmax: 3 h
  half-life: 40 h
[2]
  plasma protein bound: > 99%
[3]; both studies
  mean laboratory values: within normal ranges
[3]; both studies, single and multiple doses
  post-dose decreases in FEV1 (bronchospasm): no clinically significant post-dose decreases
[3]; [8]
  mean ECG values: within the normal range
  mean systolic and diastolic blood pressure: within the normal range
[3]; following single doses in both studies
  nausea events: no nausea events
[3]; single or multiple dosing
  relationship between dose and occurrence of AEs or serious adverse events: no relationship
[4]
  half-life: 30 to 45 h
[4]; 20 ug
  AUC(0-t): 0.0316 ng·h/mL
  Cmax: 0.0189 ng/mL
  half-life: 5.6 h
[4]; 100 ug
  AUC(0-t): 1.48 ng·h/mL
  Cmax: 0.0638 ng/mL
  half-life: 28.2 h
[4]; 200 ug
  AUC(0-t): 2.78 ng·h/mL
  Cmax: 0.14 ng/mL
  half-life: 30.1 h
[4]; 400 ug
  AUC(0-t): 5.38 ng·h/mL
  Cmax: 0.195 ng/mL
  half-life: 45.3 h
[4]; 800 ug
  AUC(0-t): 10.6 ng·h/mL
  Cmax: 0.432 ng/mL
  half-life: 26.3 h
[4]; 1600 µg
  AUC(0-t): 18 ng·h/mL
  Cmax: 0.73 ng/mL
  half-life: 27.4 h
[4]; 2000 µg
  AUC(0-t): 25.6 ng·h/mL
  Cmax: 0.983 ng/mL
  half-life: 37.3 h
[5]
  cytokine levels after rhinovirus challenge: reduced the levels of a range of cytokines in a concentration-dependent manner
[6]; 100 µg OD 7 days, N=8
  AE considered related to study medication: 0 Number (%) of subjects
  AE leading to death: 0 Number (%) of subjects
  AE leading to withdrawal: 0 Number (%) of subjects
  At least one AE: 3 (37.5) Number (%) of subjects
  At least one SAE: 0 Number (%) of subjects
  Back pain (AE): 0 Number (%) of subjects
  Diarrhea (AE considered related to study medication): 0 Number (%) of subjects
  Flatulence (AE considered related to study medication): 0 Number (%) of subjects
  Headache (AE considered related to study medication): 0 Number (%) of subjects
  Headache (AE): 0 Number (%) of subjects
  Nausea (AE considered related to study medication): 0 Number (%) of subjects
  Parosmia (AE considered related to study medication): 0 Number (%) of subjects
  Severe AE: 0 Number (%) of subjects
[6]; 300 µg OD 7 days, N=8
  AE considered related to study medication: 0 Number (%) of subjects
  AE leading to death: 0 Number (%) of subjects
  AE leading to withdrawal: 0 Number (%) of subjects
  At least one AE: 2 (25.0) Number (%) of subjects
  At least one SAE: 0 Number (%) of subjects
  Back pain (AE): 0 Number (%) of subjects
  Diarrhea (AE considered related to study medication): 0 Number (%) of subjects
  Flatulence (AE considered related to study medication): 0 Number (%) of subjects
  Headache (AE considered related to study medication): 0 Number (%) of subjects
  Headache (AE): 0 Number (%) of subjects
  Nausea (AE considered related to study medication): 0 Number (%) of subjects
  Parosmia (AE considered related to study medication): 0 Number (%) of subjects
  Severe AE: 0 Number (%) of subjects
[6]; 600 µg OD 7 days, N=9
  AE considered related to study medication: 0 Number (%) of subjects
  AE leading to death: 0 Number (%) of subjects
  AE leading to withdrawal: 0 Number (%) of subjects
  At least one AE: 5 (55.6) Number (%) of subjects
  At least one SAE: 0 Number (%) of subjects
  Back pain (AE): 0 Number (%) of subjects
  Diarrhea (AE considered related to study medication): 0 Number (%) of subjects
  Flatulence (AE considered related to study medication): 0 Number (%) of subjects
  Headache (AE considered related to study medication): 0 Number (%) of subjects
  Headache (AE): 2 (22.2) Number (%) of subjects
  Nausea (AE considered related to study medication): 0 Number (%) of subjects
  Parosmia (AE considered related to study medication): 0 Number (%) of subjects
  Severe AE: 0 Number (%) of subjects
[6]; 1,200 µg OD 7 days, N=9
  AE considered related to study medication: 0 Number (%) of subjects
  AE leading to death: 0 Number (%) of subjects
  AE leading to withdrawal: 0 Number (%) of subjects
  At least one AE: 2 (22.2) Number (%) of subjects
  At least one SAE: 0 Number (%) of subjects
  Back pain (AE): 0 Number (%) of subjects
  Diarrhea (AE considered related to study medication): 0 Number (%) of subjects
  Flatulence (AE considered related to study medication): 0 Number (%) of subjects
  Headache (AE considered related to study medication): 0 Number (%) of subjects
  Headache (AE): 0 Number (%) of subjects
  Nausea (AE considered related to study medication): 0 Number (%) of subjects
  Parosmia (AE considered related to study medication): 0 Number (%) of subjects
  Severe AE: 0 Number (%) of subjects
[6]; 1,600 µg OD 7 days, N=7
  AE considered related to study medication: 0 Number (%) of subjects
  AE leading to death: 0 Number (%) of subjects
  AE leading to withdrawal: 0 Number (%) of subjects
  At least one AE: 3 (42.9) Number (%) of subjects
  At least one SAE: 0 Number (%) of subjects
  Back pain (AE): 0 Number (%) of subjects
  Diarrhea (AE considered related to study medication): 0 Number (%) of subjects
  Flatulence (AE considered related to study medication): 0 Number (%) of subjects
  Headache (AE considered related to study medication): 0 Number (%) of subjects
  Headache (AE): 0 Number (%) of subjects
  Nausea (AE considered related to study medication): 0 Number (%) of subjects
  Parosmia (AE considered related to study medication): 0 Number (%) of subjects
  Severe AE: 0 Number (%) of subjects
[7]; 100 µg OD, Day 7, N=7
  CL/F: 723 (41.1) mL/min
  Racc: 2.89 (16.6)
[7]; 300 µg OD, Day 7, N=8
  CL/F: 860 (44.7) mL/min
  Racc: 2.49 (31.8)
[7]; 600 µg OD, Day 7, N=9
  CL/F: 956 (28.2) mL/min
  Racc: 2.47 (20.2)
[7]; 1,200 µg OD, Day 7, N=9
  CL/F: 772 (26.6) mL/min
  Racc: 2.74 (28.2)
[7]; 1,600 µg OD, Day 7, N=6
  CL/F: 910 (17.0) mL/min
  Racc: 2.75 (16.5)
[7]; 100 ug, 100 µg OD, Day 1, N=7
  AUC(0-t): 0.796 ng·h/mL
  Tmax: 1.5 h
[7]; 100 ug, 100 µg OD, Day 7, N=7
  AUC(0-t): 2.3 ng·h/mL
  Tmax: 1 h
[7]; 300 ug, 300 µg OD, Day 1, N=8
  AUC(0-t): 2.34 ng·h/mL
  Tmax: 2 h
[7]; 300 ug, 300 µg OD, Day 7, N=8
  AUC(0-t): 5.82 ng·h/mL
  Tmax: 1 h
[7]; 600 ug, 600 µg OD, Day 1, N=9
  AUC(0-t): 4.24 ng·h/mL
  Tmax: 1.5 h
[7]; 600 ug, 600 µg OD, Day 7, N=9
  AUC(0-t): 10.5 ng·h/mL
  Tmax: 2 h
